Assay results taken from ChEMBL document CHEMBL1139170, “Synthesis of 3-[4'-(p-chlorophenyl)-thiazol-2'-yl]-2-[(substituted azetidinone/thiazolidinone)-aminomethyl]-6-bromoquinazolin-4-ones as anti-inflammatory agent” (Bioorg Med Chem, 2007).

What was measured:
[1] = test system: Mus musculus; test: Analgesic activity in Albino mouse assessed as number of acetic acid-induced writhing at 50 mg/kg, po after 30 min; type: functional
[2] = Acute toxicity in albino mouse assessed as percent mortality after 24 hrs; type: organism-based; details: in vivo, read-out: ALD50
[3] = test system: Rattus norvegicus; test: Antiinflammatory activity against carrageenan-induced hind paw oedema in Charles foster rat assessed as inhibition of paw oedema at 50 mg/kg, po after 1 hr; type: functional; design: scale not given: the % may be the effect or the level left
Outline: (§1)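 Charles-Foster albino rats of either sex, no pregnant females, 70–95 days old, 100–150 g. Oral dose of 25, 50 or 100 mg/kg given 1 h before carrageenan. Carrageenan was a fresh 1% suspension in 0.9% saline, 0.05 mL under the plantar aponeurosis of the right hind paw. Paw volume measured by plethysmometer before and 3 h after carrageenan. Result is percent inhibition of oedema.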

[4] = test system: Rattus norvegicus; test: Antiinflammatory activity against carrageenan-induced hind paw oedema in Charles foster rat assessed as inhibition of paw oedema at 100 mg/kg, po after 1 hr; type: functional; design: scale not given: the % may be the effect or the level left; outline: as §1
[5] = test system: Mus musculus; test: Analgesic activity in Albino mouse assessed as number of acetic acid-induced writhing at 25 mg/kg, po after 30 min; type: functional
[6] = species: Rattus norvegicus; test: Ulcerogenic activity in 24 hrs fasted Charles foster rat; type: functional
Outline: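 Albino rats fasted 24 h, then given compound. Killed 8 h after dosing. Stomach and small intestine examined for hyperaemia, epithelial shedding, petechial or frank haemorrhage, and erosion or ulceration with or without perforation. Any one of these counted as ulcerogenic. Route reported as i.p. for the UD50.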

[7] = test system: Rattus norvegicus; test: Antiinflammatory activity against carrageenan-induced hind paw oedema in Charles foster rat assessed as inhibition of paw oedema at 25 mg/kg, po after 1 hr; type: functional; design: scale not given: the % may be the effect or the level left; outline: as §1
[8] = test system: Mus musculus; test: Analgesic activity in Albino mouse assessed as number of acetic acid-induced writhing at 100 mg/kg, po after 30 min; type: functional

SMILES	Activity [1] [%]	LD50 at 24 h [2] [mg/kg]	Activity [3] [%]	Activity [4] [%]	Activity [5] [%]	UD50 [6] [mg/kg]	Activity [7] [%]	Activity [8] [%]
COc1ccc(C2SCC(=O)N2NCc2nc3ccc(Br)cc3c(=O)n2-c2nc(-c3ccc(Cl)cc3)cs2)cc1 (centres undefined)	34.27	> 1000	36.11					
O=C1CSC(c2ccccc2Cl)N1NCc1nc2ccc(Br)cc2c(=O)n1-c1nc(-c2ccc(Cl)cc2)cs1 (centres undefined)	37.36	> 1000	38.35	67.45	14.22	195.6	17.84	61.12
COc1ccc(/C=N/NCc2nc3ccc(Br)cc3c(=O)n2-c2nc(-c3ccc(Cl)cc3)cs2)cc1	21.69	> 1000	23.29					
COc1ccccc1C1SCC(=O)N1NCc1nc2ccc(Br)cc2c(=O)n1-c1nc(-c2ccc(Cl)cc2)cs1 (centres undefined)	35.43	> 1000	36.98					
O=c1c2cc(Br)ccc2nc(CN/N=C/c2ccccc2Cl)n1-c1nc(-c2ccc(Cl)cc2)cs1	24.68	> 1000	26.44					
O=C1CSC(c2ccccc2)N1NCc1nc2ccc(Br)cc2c(=O)n1-c1nc(-c2ccc(Cl)cc2)cs1 (centres undefined)	32.45	> 1000	33.88					
CN(C)c1ccc(/C=N/NCc2nc3ccc(Br)cc3c(=O)n2-c2nc(-c3ccc(Cl)cc3)cs2)cc1	16.84	> 1000	17.88					
COc1ccccc1C1C(Cl)C(=O)N1NCc1nc2ccc(Br)cc2c(=O)n1-c1nc(-c2ccc(Cl)cc2)cs1 (centres undefined)	31.89	> 1000	32.45					
COc1ccc(C2C(Cl)C(=O)N2NCc2nc3ccc(Br)cc3c(=O)n2-c2nc(-c3ccc(Cl)cc3)cs2)cc1 (centres undefined)	30.67	> 1000	31.67					
Cc1ccc(C2SCC(=O)N2NCc2nc3ccc(Br)cc3c(=O)n2-c2nc(-c3ccc(Cl)cc3)cs2)cc1 (centres undefined)	32.87	> 1000	34.25					
O=c1c2cc(Br)ccc2nc(CN/N=C/c2ccc(Cl)cc2)n1-c1nc(-c2ccc(Cl)cc2)cs1	23.42	> 1000	25.12					
O=C1CSC(c2ccc(Cl)cc2)N1NCc1nc2ccc(Br)cc2c(=O)n1-c1nc(-c2ccc(Cl)cc2)cs1 (centres undefined)	36.26	> 1000	37.06					
CCCCC1C(=O)N(c2ccccc2)N(c2ccccc2)C1=O [PHENYLBUTAZONE]	36.5		38.9	66.58	16.3	66.6	18.46	60.23
COc1ccccc1/C=N/NCc1nc2ccc(Br)cc2c(=O)n1-c1nc(-c2ccc(Cl)cc2)cs1	22.18	> 1000	24.66					
Cc1ccc(C2C(Cl)C(=O)N2NCc2nc3ccc(Br)cc3c(=O)n2-c2nc(-c3ccc(Cl)cc3)cs2)cc1 (centres undefined)	29.12	> 1000	29.88					
O=C1C(Cl)C(c2ccccc2)N1NCc1nc2ccc(Br)cc2c(=O)n1-c1nc(-c2ccc(Cl)cc2)cs1 (centres undefined)	28.59	> 1000	29.16					
CN(C)c1ccc(C2SCC(=O)N2NCc2nc3ccc(Br)cc3c(=O)n2-c2nc(-c3ccc(Cl)cc3)cs2)cc1 (centres undefined)	28.76	> 1000	32.89					
O=c1c2cc(Br)ccc2nc(CN/N=C/c2ccccc2)n1-c1nc(-c2ccc(Cl)cc2)cs1	17.12	> 1000	18.75					
CN(C)c1ccc(C2C(Cl)C(=O)N2NCc2nc3ccc(Br)cc3c(=O)n2-c2nc(-c3ccc(Cl)cc3)cs2)cc1 (centres undefined)	27.35	> 1000	28.55					
O=C1CSC(c2ccc(O)cc2)N1NCc1nc2ccc(Br)cc2c(=O)n1-c1nc(-c2ccc(Cl)cc2)cs1 (centres undefined)	33	> 1000	35.13					
O=C1C(Cl)C(c2ccc(O)cc2)N1NCc1nc2ccc(Br)cc2c(=O)n1-c1nc(-c2ccc(Cl)cc2)cs1 (centres undefined)	29.92	> 1000	30.65					
O=C1C(Cl)C(c2ccc(Cl)cc2)N1NCc1nc2ccc(Br)cc2c(=O)n1-c1nc(-c2ccc(Cl)cc2)cs1 (centres undefined)	32.62	> 1000	33.07					
Cc1ccc(/C=N/NCc2nc3ccc(Br)cc3c(=O)n2-c2nc(-c3ccc(Cl)cc3)cs2)cc1	18.52	> 1000	19.14					
O=c1c2cc(Br)ccc2nc(CN/N=C/c2ccc(O)cc2)n1-c1nc(-c2ccc(Cl)cc2)cs1	18.96	> 1000	20.23					
O=C1C(Cl)C(c2ccccc2Cl)N1NCc1nc2ccc(Br)cc2c(=O)n1-c1nc(-c2ccc(Cl)cc2)cs1 (centres undefined)	34.11	> 1000	34.21					
